Legend:
[1] = tested on: MMP-2; assay: MMP-2 zymography; type: cell-based
In short: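 H226 cells treated with laminin (10 μg/ml) plus test compound for 12 h. Conditioned-medium proteins run on 10% SDS-PAGE containing 1 mg/ml gelatin. Gel incubated in reaction buffer; gelatinolytic zone of MMP-2 visualised by Coomassie Blue staining.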

[2] = target: T1, KRS–LR interaction (Homo sapiens, UniProt Q15046); assay: Yeast two-hybrid; type: cell-based; conditions: Y2H, 50 μg/ml, 6-day incubation
In short: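 Yeast EGY/SH cells co-expressing LexA–KRS and B42–LR grown in galactose medium lacking Ura, His, Trp and Leu, with compound at 50 μg/ml final. OD540 read after 6 days.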

[3] = tested on: H226 cells; assay: Transwell cell migration assay; type: cell-based, human
In short: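 H226 cells (1×10^5 per well) placed in the top chamber of a laminin-coated (10 μg/ml) 8.0 μm polycarbonate Transwell and left to migrate for 12 h with test compound. Migrated cells fixed in 70% methanol and stained with hematoxylin. Non-migrants swabbed off; cells counted in 3 random ×20 fields.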

[4] = target: KRS–67LR interaction (Homo sapiens, UniProt Q15046); assay: In vitro pull-down and IP assays; type: binding
In short: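 In vitro: 37LRP radiolabelled by coupled transcription/translation, mixed with 1 μg GST–KRS plus test compound, then GST pull-down; bound 37LRP detected by autoradiography. IP: Myc-KRS-transfected H226 cells pretreated with laminin 10 μg/ml for 1 h in serum-free medium, then test compound for 4 h. Lysates or membrane/cytosol fractions then used for IP and immunoblotting.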

[5] = tested on: H226 cells; assay: Matrigel invasion assay; type: cell-based, human
In short: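 Upper chamber of Transwell (8.0 μm pore polycarbonate) coated with Matrigel 1 mg/ml in cold serum-free medium and set 4 h at 37°C. H226 cells seeded on top; lower chamber held medium with laminin 10 μg/ml. Cells exposed to test compound for 24 h. Invaded cells fixed in 70% methanol, hematoxylin-stained, and counted in 3 random ×20 fields. Mean ± s.d.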

[6] = tested on: 67LR; assay: Membranous 67LR level by immunoblotting; type: cell-based
[7] = tested on: H226 cells; assay: Total protein synthesis; type: cell-based, human
In short: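 Compound-treated H226 cells held 30 min in Met-free medium, then labelled with [³⁵S]Met for 2 h. Cells returned to complete medium for 4 h, then lysed; radioactivity measured by scintillation counting. Lys variant used Lys-free medium and [³H]Lys.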

[8] = Pharmacokinetics analysis in male ICR mice; type: in vivo, mouse; conditions: 3 mg/kg
In short: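 Male ICR mice, n=4 per group, dosed at 3 mg/kg. Intravenous dosing as a solution in 40% dimethylformamide; oral dosing as a suspension in 0.5% methyl cellulose. About 50 μl orbital-vein blood drawn at 0.083 (i.v. only), 0.25, 0.5, 1, 2, 4, 8 and 24 h. Plasma stored at −70°C.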

[9] = tested on: WI-26 cells; assay: Transwell cell migration assay; type: cell-based; conditions: read-out: IC50 for inhibition of migration of WI-26
[10] = target: KRS (Homo sapiens, UniProt Q15046); assay: KRS aminoacylation enzymatic assay; type: biochemical; conditions: 0 to 40 μM
In short: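 KRS pre-incubated with test compound (0 to 40 μM final) for 30 min at 4°C before the aminoacylation reaction. Reaction aliquots quenched and precipitated on filter plates, washed, eluted with 0.2 M NaOH, and counted on a scintillation plate reader.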

[11] = tested on: Tg(MMTV-PyVT) mouse; assay: Tg; type: in vivo; conditions: 100 mg/kg intraperitoneally every other day for 6 weeks
[12] = target: KRS1–207 (Homo sapiens, UniProt Q15046); assay: SPR binding analysis
In short: (§1)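 Proteins immobilised at 30 μg/ml in 10 mM sodium acetate pH 5.0 on a CM5 chip: His-KRS WT, 1–207 and 220–597, plus GST-37LRP. Test compound in PBS with 0.05% Tween 20 and 2% DMSO, flowed at 20 μl/min, 25°C; binding read as RU change. For GST-tagged proteins, GST-only RU subtracted. Apparent constants fitted to 1:1 binding with drifting baseline.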

[13] = tested on: WI-26 cells; assay: MTT cell viability assay; type: cell-based; conditions: 24 h
In short: (§2)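 1×10^4 cells per well in 96-well plates; preincubated 1 h with laminin, then exposed to test compound for 24 h in serum-free medium. MTT (stock 5 mg/ml, diluted 10-fold) added for 30 min. Crystals dissolved in DMSO; absorbance read at […].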

[14] = tested on: 4T1 cells; assay: 4T1 mammary fat pad breast cancer metastasis model; type: in vivo, mouse; conditions: oral, 100 and 300 mg/kg
In short: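 4×10^4 4T1 cells injected into the surgically exposed No. 2 mammary fat pad of anaesthetised 7-week-old female BALB/cAnCr mice. Primary tumours (100–150 mm³) resected on day 10. Groups of n=5 balanced by resected tumour weight. Test compound or 0.5% methyl cellulose given orally once daily from day 1 after resection. Lungs excised at day 28 post-injection, fixed in Bouin's solution, and pulmonary nodules counted.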

[15] = target: T1, KRS–LR interaction; assay: Comparison of YH16899 with BC-K01 across functional assays; conditions: most of the assays tested
[16] = tested on: H226 cells; assay: MTT cell viability assay; type: cell-based, human; conditions: 24 h
In short: as §2

[17] = target: KRS–AIMP2 (Homo sapiens, UniProt Q15046); assay: Quantification of the KRS–AIMP2 interaction; type: binding; conditions: 0–100 μM
In short: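 AlphaScreen format. His-tagged KRS incubated overnight at 4°C with test compound (0–100 μM final). Ni-chelate donor beads (0.01 mg/ml final) added for 15 min. Acceptor beads (0.01 mg/ml final) and biotinylated AIMP2(1–48)–thioredoxin fusion then added for 1.5 h. Emission read at 520–620 nm, room temperature, triplicate.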

[18] = target: 37LRP (Homo sapiens, UniProt P08865); assay: SPR binding analysis
In short: as §1

[19] = Hematological metrics and blood chemistry in ICR mice; type: in vivo, mouse; conditions: high doses
[20] = tested on: A549-RFP cells; assay: A549-RFP left ventricle injection metastasis model; type: in vivo, mouse; conditions: 100 mg/kg oral once a day
In short: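 1×10^6 stable A549-RFP cells injected into the left ventricle of anaesthetised 6-week-old female BALB/cAnCr nude mice, n=10 per group. Test compound or 0.5% methyl cellulose given orally once daily from day 1 for 130 days. RFP signal of 5 random mice imaged by IVIS weekly, weeks 4–7. Body weight taken twice weekly for 50 days; survival followed to day 130.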

T1 sequence (Q15046 whole entry): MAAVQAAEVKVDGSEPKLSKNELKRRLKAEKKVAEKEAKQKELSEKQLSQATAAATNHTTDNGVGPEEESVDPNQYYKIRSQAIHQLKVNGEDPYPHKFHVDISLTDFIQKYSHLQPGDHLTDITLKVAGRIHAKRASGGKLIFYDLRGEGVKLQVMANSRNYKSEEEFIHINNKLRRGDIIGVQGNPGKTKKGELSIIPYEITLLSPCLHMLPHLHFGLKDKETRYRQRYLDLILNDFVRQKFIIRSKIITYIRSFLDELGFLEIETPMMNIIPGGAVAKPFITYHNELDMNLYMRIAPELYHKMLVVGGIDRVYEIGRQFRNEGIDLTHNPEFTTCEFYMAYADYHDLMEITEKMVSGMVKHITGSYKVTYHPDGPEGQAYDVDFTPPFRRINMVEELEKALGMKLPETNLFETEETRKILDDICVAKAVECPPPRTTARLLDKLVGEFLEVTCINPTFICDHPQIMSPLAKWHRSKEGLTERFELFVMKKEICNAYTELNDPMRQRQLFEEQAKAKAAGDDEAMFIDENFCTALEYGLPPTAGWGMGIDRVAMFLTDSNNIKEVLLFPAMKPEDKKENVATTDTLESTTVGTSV
Chain of KRS–67LR interaction (Q15046 whole entry): as above
Chain of KRS1–207 (Q15046 1-207): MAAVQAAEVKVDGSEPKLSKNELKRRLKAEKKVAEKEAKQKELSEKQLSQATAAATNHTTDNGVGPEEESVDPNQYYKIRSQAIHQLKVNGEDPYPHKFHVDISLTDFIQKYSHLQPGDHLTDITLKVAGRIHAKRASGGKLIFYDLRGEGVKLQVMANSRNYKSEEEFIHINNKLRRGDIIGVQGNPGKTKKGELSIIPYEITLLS
Chain of KRS–AIMP2 (Q15046 whole entry, the tested form may be a part): as the sequence (Q15046 whole entry) above
Chain of KRS–AIMP2 (Q13155 1-48 partner limits assumed): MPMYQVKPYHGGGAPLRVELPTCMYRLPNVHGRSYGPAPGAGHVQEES
Chain of KRS (Q15046 whole entry): as the sequence (Q15046 whole entry) above

Compound: CCC(C(=O)O)n1c(=NC(=O)c2ccc(C)cc2)sc2ccccc21 (centres unmarked) [BC-K01, 2-(2-{[4-(methyl)benzoyl]imino}benzothiazol-3-yl)butanoic acid]
- effect on MMP-2 [1]: suppressed the activity of MMP-2
- inhibition of KRS–LR interaction without affecting KRS–AIMP2 and MRS–AIMP3 pairs [2]: specifically inhibited
- effect on cell migration [3]: suppressed
- effect on binding of KRS and LR [4]: reduced the binding of the two proteins
- effect on cell invasion [5]: suppressed
- effect on level of 67LR in the plasma membrane [6]: decreased the level of 67LR in the plasma membrane in a concentration-dependent manner

Compound: CCC(C(=O)O)n1c(=NC(=O)c2cccc(C(F)(F)F)c2)sc2cc(F)c(F)cc21 (centres unmarked) [YH16899, 2-(5,6-difluoro-2-{[3-(trifluoromethyl)benzoyl]imino}benzo[d]thiazol-3(2H)-yl)butanoic acid]
- effect on cellular protein synthesis [7]: little or no effect
- volume of distribution in vivo compared to BC-K01 [8]: better volume of distribution
- IC50 [9]: > 50 µM
- effect on the catalytic activity of KRS [10]: little or no effect
- effect on body weight [11]: without affecting body weight
- reduction of pulmonary nodule formation [11]: approximately 70%
- binding to KRS1–207 compared with KRS1–597 and KRS220–597 [12]: preferential binding
- effect on cell viability [13]: did not affect the cell viability
- effect on MMP-2 [1]: suppressed the induction of MMP-2
- effect on body weight [14]: little or no effect on body weight
- inhibition of tumor metastases to the lungs ([14]; once a day): approximately 60%
- IC50 ([3]; Homo sapiens, NCI-H226, 12 h, read-out: IC50 for inhibition of H226 migration): 8.5 ± 2.1 µM
- effect on binding of KRS and LR [4]: hindered the interaction between the two proteins
- improvement of IC50 compared to BC-K01 [15]: 3- to 6 fold
- effect on cell viability [16]: did not affect the cell viability
- change in KRS binding affinity to AIMP2 [17]: little or no change
- binding to 37LRP [18]: did not show significant binding
- side effects (hematological metrics and blood chemistry) [19]: few side effects
- suppression of cell invasion ([5]; H226 cells, Matrigel): approximately 85%
- effect on level of 67LR in the plasma membrane [6]: decreased the amount of membranous 67LR
- effect on body weight [20]: did not affect the body weight
- survival ([20]; followed up to 130 days): greatly enhanced survival
- reduction of average radiance (photon imaging) ([20]; up to 7 weeks): approximately 50%

Source: paper PMC4021855 (Nature chemical biology, 2013)
